Experimental data published in ChEMBL document CHEMBL1144374, “Design, synthesis and biological evaluation of novel, simplified analogues of laulimalide: modification of the side chain” (Bioorg Med Chem Lett, 2005).
pIC50: −log10 of the molar value.

Experiments:
Assay type in all cases: cell-based
[1] = Inhibitory concentration measured in term of cytotoxicity against human A2780/AD10 cells; details: A2780 ADR
How it was run: (§1)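 Human ovarian carcinoma A2780 cells and the drug-resistant A2780/AD10 subline were exposed to compounds for three days. Growth was read by MTT cell proliferation assay. IC50 values are means ± standard error of at least four independent experiments. Compounds were scored not active when there was no activity below 50 µM.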

[2] = Inhibitory concentration of compound required for exhibiting cytotoxic effect on human A2780 cells; how it was run: as §1
[3] = Inhibitory concentration measured in term of cytotoxicity against human A2780/AD10 cells; na = not active below 50 uM; details: a2780 adr; how it was run: as §1
[4] = Inhibitory concentration of compound required for exhibiting cytotoxic effect on human A2780 cells; na = not active below 50 uM; how it was run: as §1
[5] = Inhibitory concentration of compound required for exhibiting cytotoxic effect on human A2780 cells; no. of experiment=4
How it was run: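 Human ovarian carcinoma A2780 cells exposed to drugs for three days. Growth was read by MTT (3-(4,5-dimethylthiazol-2-yl)-2,5-diphenyltetrazolium bromide) cell proliferation assay and IC50 determined. Values are means ± standard error of at least four independent experiments.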

Row | Compound | pIC50 [1] | pIC50 [2] | IC50 [3] | IC50 [4] | pIC50 [5]
1 | C=C1CCC[C@@H]2CC=C[C@@H](C/C=C\C(=O)O[C@H](CO)C[C@@H]3O[C@H]3[C@@H](O)C1)O2 | 4.36 | 4.40 | – | – | –
2 | C=C1CCC[C@@H]2CC=C[C@@H](C/C=C\C(=O)O[C@H]([C@@H](O)/C=C/c3csc(C)n3)C[C@@H]3O[C@H]3[C@@H](O)C1)O2 | – | – | Not Active | Not Active | –
3 | C=C1CCC[C@@H]2CC=C[C@@H](C/C=C\C(=O)O[C@H]([C@@H](O)/C=C/[C@@H]3CC(C)=CCO3)C[C@@H]3O[C@H]3[C@@H](O)C1)O2 | 7.13 | 7.30 | – | – | –
4 | C=C1CCC[C@@H]2CC=C[C@@H](C/C=C\C(=O)O[C@H]([C@@H](O)/C=C/C3CCCCC3)C/C=C/[C@@H](O)C1)O2 | – | – | Not Active | Not Active | –
5 | C=C1CCC[C@@H]2CC=C[C@@H](C/C=C\C(=O)O[C@H]([C@@H](O)/C=C/C3CCCCC3)C[C@@H]3O[C@H]3[C@@H](O)C1)O2 | 5.08 | 5.05 | – | – | –
6 | C=C1CCC[C@@H]2CC=C[C@@H](C/C=C\C(=O)O[C@H](CO)C/C=C/[C@@H](O)C1)O2 | – | – | Not Active | Not Active | –
7 | C=C1CCC[C@@H]2CC=C[C@@H](C/C=C\C(=O)O[C@H]([C@@H](O)/C=C/[C@@H]3CC(C)=CCO3)C/C=C/[C@@H](O)C1)O2 | 5.96 | 6.37 | – | – | –
8 | C=C1CCC[C@@H]2CC=C[C@@H](C/C=C\C(=O)O[C@H]([C@@H](O)/C=C/c3csc(C)n3)C/C=C/[C@@H](O)C1)O2 | – | – | Not Active | Not Active | –
9 | C=C/C=C\[C@H](C)[C@H](OC(N)=O)[C@@H](C)[C@H](O)[C@@H](C)C/C(C)=C\[C@H](C)[C@@H](O)[C@@H](C)/C=C\[C@@H](O)C[C@@H]1OC(=O)[C@H](C)[C@@H](O)[C@H]1C [DISERMOLIDE] | 7.00 | – | – | – | 8.00
10 | C=C1C[C@H](C)C[C@@H]2CC=C[C@@H](C/C=C\C(=O)O[C@H]([C@@H](O)/C=C/[C@@H]3CC(C)=CCO3)C[C@@H]3O[C@H]3[C@@H](O)C1)O2 [FIJIANOLIDE B] | 8.12 | 8.47 | – | – | –
11 | CC(=O)O[C@H]1C(=O)[C@@]2(C)[C@H]([C@H](OC(=O)c3ccccc3)[C@]3(O)C[C@H](OC(=O)[C@H](O)[C@@H](NC(=O)c4ccccc4)c4ccccc4)C(C)=C1C3(C)C)[C@]1(OC(C)=O)CO[C@@H]1C[C@@H]2O [PACLITAXEL] | 5.82 | – | – | – | 8.96
